According to ChEMBL document CHEMBL1154674, “Synthesis and evaluation of three 18F-labeled aminophenylbenzothiazoles as amyloid imaging agents” (J Med Chem, 2009):

What was measured:
Format in all cases: ADME, organism-based, Macaca mulatta
[1] = Drug level in normal rhesus monkey thalamus assessed as standard uptake value at 96.3 MBq, iv after 14 mins by microPET; conditions: in vivo
[2] = Drug level in normal rhesus monkey thalamus assessed as standard uptake value at 96.3 MBq, iv after 32.5 mins by microPET; conditions: in vivo
[3] = Drug level in normal rhesus monkey thalamus assessed as standard uptake value at 96.3 MBq, iv after 105 mins by microPET; conditions: in vivo, 1.75 h
[4] = Drug level in normal rhesus monkey pons assessed as standard uptake value at 96.3 MBq, iv after 10 mins by microPET; conditions: in vivo
[5] = Drug level in normal rhesus monkey pons assessed as standard uptake value at 96.3 MBq, iv after 105 mins by microPET; conditions: in vivo, 1.75 h
[6] = Drug level in normal rhesus monkey frontal cortex assessed as standard uptake value at 96.3 MBq, iv after 8 mins by microPET; conditions: in vivo
[7] = Drug level in normal rhesus monkey frontal cortex assessed as standard uptake value at 96.3 MBq, iv after 12 mins by microPET; conditions: in vivo, 0.2 h
[8] = Drug level in normal rhesus monkey white matter assessed as standard uptake value at 96.3 MBq, iv after 47.5 mins by microPET; conditions: in vivo
[9] = Drug level in normal rhesus monkey white matter assessed as standard uptake value at 96.3 MBq, iv after 52.5 mins by microPET; conditions: in vivo, 0.875 h
[10] = Drug level in normal rhesus monkey pons assessed as standard uptake value at 81.2 MBq, iv after 175 mins by microPET; conditions: in vivo
[11] = Drug level in normal rhesus monkey parietal cortex assessed as standard uptake value at 81.2 MBq, iv after 3.5 mins by microPET; conditions: in vivo
[12] = Drug level in normal rhesus monkey parietal cortex assessed as standard uptake value at 81.2 MBq, iv after 175 mins by microPET; conditions: in vivo
[13] = Drug level in normal rhesus monkey frontal cortex assessed as standard uptake value at 81.2 MBq, iv after 155 mins by microPET; conditions: in vivo
[14] = Drug level in normal rhesus monkey white matter assessed as standard uptake value at 81.2 MBq, iv after 2.5 mins by microPET; conditions: in vivo
[15] = Drug level in normal rhesus monkey white matter assessed as standard uptake value at 81.2 MBq, iv after 75 mins by microPET; conditions: in vivo, 1.25 h
[16] = Drug level in normal rhesus monkey thalamus assessed as standard uptake value at 81.2 MBq, iv after 8 mins by microPET; conditions: in vivo
[17] = Drug level in normal rhesus monkey cerebellum assessed as standard uptake value at 81.2 MBq, iv after 175 mins by microPET; conditions: in vivo
Outline: (§1)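 One normal rhesus monkey, each tracer given iv via the vena saphena (81.2, 96.3 or 109.4 MBq), with 1 day between tracer injections. Dynamic brain μPET over 180 min used frames of 5 × 60 s, 5 × 120 s, 9 × 300 s and 12 × 600 s. Images were reconstructed by filtered back projection with a RAMP filter. Regional time-activity curves were expressed as SUV.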

[18] = Drug level in normal rhesus monkey frontal cortex assessed as standard uptake value at 81.2 MBq, iv after 0.5 mins by microPET; conditions: in vivo
Outline: (§2)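 Single normal rhesus monkey; each tracer given iv via the vena saphena, with 1 day between tracer injections. Dynamic μPET ran 180 min (5×60 s, 5×120 s, 9×300 s, 12×600 s). Images were reconstructed by filtered back projection with a RAMP filter. Regional time-activity curves were expressed as SUV.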

[19] = Drug level in normal rhesus monkey frontal cortex assessed as standard uptake value at 81.2 MBq, iv after 12 mins by microPET; conditions: in vivo, 0.2 h; outline: as §2
[20] = Drug level in normal rhesus monkey cerebellum assessed as standard uptake value at 152.9 MBq, iv after 75 mins by microPET; conditions: in vivo, 1.25 h
Outline: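 Single normal rhesus monkey; tracer given iv via the vena saphena, 1 day apart from the other tracer injections. Dynamic μPET ran 90 min (5×60 s, 5×120 s, 9×300 s, 3×600 s). Images were reconstructed by filtered back projection with a RAMP filter. Regional time-activity curves were expressed as SUV.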

[21] = Drug level in normal rhesus monkey white matter assessed as standard uptake value at 152.9 MBq, iv after 57.5 mins by microPET; conditions: in vivo
[22] = Drug level in normal rhesus monkey thalamus assessed as standard uptake value at 152.9 MBq, iv after 42.5 mins by microPET; conditions: in vivo
[23] = Drug level in normal rhesus monkey pons assessed as standard uptake value at 152.9 MBq, iv after 2.5 mins by microPET; conditions: in vivo
[24] = Drug level in normal rhesus monkey parietal cortex assessed as standard uptake value at 152.9 MBq, iv after 57.5 mins by microPET; conditions: in vivo
[25] = Drug level in normal rhesus monkey parietal cortex assessed as standard uptake value at 152.9 MBq, iv after 65 mins by microPET; conditions: in vivo
[26] = Drug level in normal rhesus monkey cerebellum assessed as standard uptake value at 109.4 MBq, iv after 15.5 mins by microPET; conditions: in vivo
[27] = Drug level in normal rhesus monkey cerebellum assessed as standard uptake value at 109.4 MBq, iv after 52.5 mins by microPET; conditions: in vivo, 0.875 h
Outline: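 One normal rhesus monkey received each tracer via the vena saphena, with 1 day between injections. Dynamic μPET ran 180 min for 18F tracers (5×60 s, 5×120 s, 9×300 s, 12×600 s) and 90 min for the 11C tracer (5×60 s, 5×120 s, 9×300 s, 3×600 s). Filtered back-projection reconstruction (RAMP filter) was used. Time-activity curves were drawn to give regional SUV.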

[28] = Drug level in normal rhesus monkey cerebellum assessed as standard uptake value at 109.4 MBq, iv after 81 mins by microPET; conditions: in vivo, 1.35 h
[29] = Drug level in normal rhesus monkey frontal cortex assessed as standard uptake value at 109.4 MBq, iv after 1.5 mins by microPET; conditions: in vivo, 0.025 h; outline: as §1
[30] = Drug level in normal rhesus monkey thalamus assessed as standard uptake value at 109.4 MBq, iv after 12.5 mins by microPET; conditions: in vivo
[31] = Drug level in normal rhesus monkey thalamus assessed as standard uptake value at 109.4 MBq, iv after 42.5 mins by microPET; conditions: in vivo
[32] = Drug level in normal rhesus monkey cerebellum assessed as standard uptake value at 109.4 MBq, iv after 0.625 mins by microPET; conditions: in vivo, 38 s
[33] = Drug level in normal rhesus monkey cerebellum assessed as standard uptake value at 109.4 MBq, iv after 9.5 mins by microPET; conditions: in vivo
[34] = Drug level in normal rhesus monkey white matter assessed as standard uptake value at 109.4 MBq, iv after 32.5 mins by microPET; conditions: in vivo
[35] = Drug level in normal rhesus monkey white matter assessed as standard uptake value at 109.4 MBq, iv after 52.5 mins by microPET; conditions: in vivo, 0.875 h
[36] = Drug level in normal rhesus monkey parietal cortex assessed as standard uptake value at 109.4 MBq, iv after 63 mins by microPET; conditions: in vivo, 1.05 h

CN(C)c1ccc2nc(-c3ccc([18F])cc3)sc2c1
SUV [1]: 2.33 | SUV [2]: 2.33 | SUV [3]: 2.08 | SUV [4]: 1.57 | SUV [5]: 1.72 | SUV [6]: 1.98 | SUV [7]: 1.99 | SUV [8]: 1.37 | SUV [9]: 1.4

CNc1ccc2nc(-c3ccc([18F])cc3)sc2c1
SUV [10]: 5.471 | SUV [11]: 4.897 | SUV [12]: 2.528 | SUV [13]: 4.381 | SUV [14]: 2.607 | SUV [15]: 3.823 | SUV [16]: 4.734 | SUV [17]: 1.384 | SUV [18]: 0.756 | SUV [19]: 5.988

[11CH3]Nc1ccc(-c2nc3ccc(O)cc3s2)cc1 [PITTSBURGH COMPOUND B]
SUV [20]: 0.665 | SUV [21]: 0.957 | SUV [22]: 1.223 | SUV [23]: 1.05 | SUV [24]: 0.742 | SUV [25]: 0.69

Nc1ccc2nc(-c3ccc([18F])cc3)sc2c1
SUV [26]: 4.94 | SUV [27]: 3.38 | SUV [28]: 2.87 | SUV [29]: 3.35 | SUV [30]: 5.39 | SUV [31]: 5.55 | SUV [32]: 2.19 | SUV [33]: 5.44 | SUV [34]: 3.36 | SUV [35]: 3.54 | SUV [36]: 4.18
